The text below walks through data of ChEMBL document CHEMBL2150991, “Synthesis of novel N-branched acyclic nucleoside phosphonates as potent and selective inhibitors of human, Plasmodium falciparum and Plasmodium vivax 6-oxopurine phosphoribosyltransferases” (J Med Chem, 2012).

pKi: −log10 of the molar value.

Data set [1] in a line: Cytotoxicity against cat CRFK cells. The class given is cell-based, Felis catus.
For the next data set, the system named is CCRF-CEM. The data set can be described thus: Cytostatic activity against human CCRF-CEM cells. The class given is ADME, cell-based.
Data set [2] in a line: Inhibition of Plasmodium vivax HGPRT using Prib-PP as substrate by spectrophotometric assay in presence of guanine. The procedure, abridged: (§1)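 Continuous spectrophotometric assay at 25 °C in 0.1 M Tris-HCl, 10 mM MgCl₂, pH 7.4. PRib-PP is the variable substrate. Guanine is held fixed at a saturating 60 μM. Values are apparent Ki, since only one concentration of the second substrate was used. Each was calculated from Km(app) = Km(1 + [I]/Ki(app)).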

A short description of data set [3]: Cytotoxicity african green monkey Vero cells. The class given is cell-based. The note with it: chlorocebus sabaeus.
Data set [4] in a line: Inhibition of Plasmodium falciparum recombinant HGPRT expressed in Escherichia coli using Prib-PP as substrate by spectrophotometric assay in presence of guanine. In outline:
as §1

In a further data set the test system is HL-60. The data set can be described thus: Cytostatic activity against human HL60 cells. The class given is ADME, cell-based.
The nature of data set [5]: Cytotoxicity against human HEL cells. The class given is cell-based.
The test system of a further data set is L1210. The data set can be described thus: Cytostatic activity against mouse L1210 cells. The class given is ADME, cell-based.
For data set [6], the target named is T1, Hypoxanthine-guanine phosphoribosyltransferase (Homo sapiens, UniProt P00492).
T1 sequence (P00492 whole entry): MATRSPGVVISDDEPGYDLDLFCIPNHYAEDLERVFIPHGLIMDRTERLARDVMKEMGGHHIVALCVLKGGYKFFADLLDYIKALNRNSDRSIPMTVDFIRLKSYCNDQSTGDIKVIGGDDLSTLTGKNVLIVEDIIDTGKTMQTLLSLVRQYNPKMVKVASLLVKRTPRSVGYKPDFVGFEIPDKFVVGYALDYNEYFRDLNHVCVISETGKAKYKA
The data set can be described thus: Inhibition of human HGPRT using Prib-PP as substrate by spectrophotometric assay in presence of guanine. The procedure, abridged:
as §1

A short description of data set [7]: Cytostatic activity against human HeLaS3 cells. The class given is ADME, cell-based. As to conditions: hela s3.

On to `Nc1nc2c(ncn2CCN(CCP(=O)(O)O)CC(=O)O)c(=O)[nH]1`, for which the CC50 in data set [1], in data set [3] and in data set [5] was > 100 µg/mL throughout. Moreover, the Activity result (in the data set with CCRF-CEM; with HL-60; in the data set on L1210; in [7]) was “Non-toxic” in each case. For the same molecule, the values for the pKi in [2], in [4] and in data set [6] were 4.55, 6.15 and 5.85, respectively.

Turning to `COC(=O)CCN(CCn1cnc2c(=O)[nH]cnc21)CCP(=O)(O)O`, the CC50 in data set [1], in data set [3] and in data set [5] was > 100 µg/mL in each case. In addition, the Activity result (in the data set with CCRF-CEM; with HL-60; in the data set on L1210; in [7]) was “Non-toxic” each time. The values for the pKi in [2], in [4] and in [6] were 4.68, 7.00 and < 3.70, respectively.

For `N#CCN(CCn1cnc2c(=O)[nH]cnc21)CCP(=O)(O)O`, the CC50 in data set [1], in data set [3] and in [5] was > 100 µg/mL throughout. The Activity result (with CCRF-CEM; with HL-60; in the data set on L1210; in data set [7]) was “Non-toxic” in each case. The pKi (usually the negative decadic logarithm of the Ki, by convention in mol/L) in data set [2] is 4.33; in data set [4], ≤ 3.60; in [6], 4.46.

On to `Nc1nc2c(ncn2CCN(CCC(=O)O)CCP(=O)(O)O)c(=O)[nH]1`, for which the CC50 in [1], in data set [3] and in [5] was > 100 µg/mL throughout. For the same molecule, the Activity result (in the data set with CCRF-CEM; with HL-60; with L1210; in data set [7]) was “Non-toxic” each time. For the same molecule, the pKi in data set [2] was 7.30; in data set [4], 6.70; in data set [6], 6.82.
